From PubChem BioAssay
CYP2C19 inhib: blockers of cytochrome P450 2C19 activity – biochemical, luminescence, ADME assay, primary screen; AID 778, 2007; inhibition, % at 5 µM; CYP2C19 Supersomes, luciferin-H EGE luminescence, 30 min; 21% of 96,000 active;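 active = CYP2C19 inhibition above a set limit at 5 µM in the primary screen, cut at about 50% in these data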;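 also: plate controls were negative control wells for no effect and 2.5 mM tranylcypromine positive control for full effect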
HIV Rev-RRE inh: HIV-1 Rev-RRE binding inhibitors, primary screen, biochemical, FRET, protein-RNA interaction; inhibition, % at 8 µM; 0.79% of 97,000 active; P05866; Rev peptide-RRE RNA binding;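 active = inhibition above the screen-wide mean plus 3 SD, cut at about 35% in these data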;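 also: 0% = median DMSO wells and 100% = median Neomycin B control wells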
Target sequence (P05866 whole entry, looked up): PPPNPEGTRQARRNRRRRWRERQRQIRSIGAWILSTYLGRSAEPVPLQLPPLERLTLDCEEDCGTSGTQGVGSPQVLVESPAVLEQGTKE
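Test system: Cy5-tagged RRE RNA duplex with fluorescein-tagged Rev peptide; Probe or stimulus: labelled Rev peptide; Schedule: 5 min preincubation and 15 min binding, 25 °C; Signal: FRET fluorescence readout; Evaluation: % inhibition from 671/540 nm acceptor-to-donor ratio, scaled between controls; Control set: DMSO and neomycin B.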
CYP2C9 activ: human CYP2C9 activators, primary screen, biochemical, luminescence | 1.4% of 96,000 active | activation factor at 5 µM | recombinant CYP2C9, luciferin-H conversion; hits give high values; factor 1 = untreated enzyme, 0 = blocked;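 active = activation factor of 2 or more for CYP2C9 at a 5 µM dose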;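 also: 0 = sulfaphenazole-blocked wells and 1 = vehicle-only wells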
Target sequence (P11712 whole entry, looked up): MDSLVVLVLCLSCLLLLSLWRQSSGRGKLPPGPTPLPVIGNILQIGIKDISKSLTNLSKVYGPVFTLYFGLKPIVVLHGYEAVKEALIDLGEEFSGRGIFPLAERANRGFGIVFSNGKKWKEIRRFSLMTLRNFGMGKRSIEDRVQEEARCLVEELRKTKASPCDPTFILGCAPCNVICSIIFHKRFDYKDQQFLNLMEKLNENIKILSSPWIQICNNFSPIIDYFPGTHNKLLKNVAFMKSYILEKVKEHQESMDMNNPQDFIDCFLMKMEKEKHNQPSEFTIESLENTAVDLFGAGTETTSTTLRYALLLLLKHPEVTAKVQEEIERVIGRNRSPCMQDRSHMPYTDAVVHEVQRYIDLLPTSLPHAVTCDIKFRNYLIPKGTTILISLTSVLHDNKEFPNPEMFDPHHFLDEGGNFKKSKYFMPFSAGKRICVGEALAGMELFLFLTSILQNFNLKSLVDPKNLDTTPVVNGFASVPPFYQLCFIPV
CYP2C19 act: human CYP2C19 activators, primary screen, biochemical, luminescence; recombinant CYP2C19, luciferin-H EGE luminescence; hits give high values; 0 = fully inhibited enzyme, 1 = untreated enzyme; activation factor at 5 µM; 96,000 tested, under 10 active; AID 1025, 2008;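 active = activation factor of at least 2 at 5 µM in the primary screen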;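 also: 0 = wells with 2.5 mM tranylcypromine and 1 = vehicle-only wells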
Cav3 T inh: Cav3.2 calcium influx blockers – cell-based, Fluo-4 calcium fluorescence, FDSS, MLSMR library, primary screen; Voltage-dependent T-type calcium channel subunit alpha-1H (Homo sapiens), O95180; Cav3.2-expressing cells; hits give low values; 4% of 100,000 active; AID 449739, 2010; B-score at 10 µM;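 active = single-dose well whose peak fluorescence ratio is a statistical outlier from its plate by either plate-standardised score or position-corrected B-score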
CYP2C9 inhib: blockers of cytochrome P450 2C9 activity – biochemical, luminescence, ADME assay, primary screen; P11712; CYP2C9 Supersomes, luciferin-H conversion; inhibition, % at 5 µM; 20% of 96,000 active;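 active = blocking of liver enzyme CYP2C9 beyond about 50% at 5 µM, limit read from the data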
Active calls of the source: *; nt = no result shown. Shown are actives, neighbours in structure and some others; about 27% of the full set was active somewhere.

SMILES	CYP2C19 inhib	HIV Rev-RRE inh	CYP2C9 activ	CYP2C19 act	Cav3 T inh	CYP2C9 inhib
O=C(COC(=O)c1ccccc1C(=O)c1ccc(Cl)c([N+](=O)[O-])c1)NC1CCCCCC1	39	8	0.6	0.6	2.5	39
O=C(CSc1nnc(-c2ccco2)n1-c1ccccc1)NCc1ccc2c(c1)OCO2	47	-1	0.6	0.5	0.11	40
O=C(c1cnccn1)N1CCN(c2ccccc2)CC1	53*	-5	1.1	0.5	nt	-6
C#CCO[C@@H]1C[C@H](n2cnc3c(NC(=O)c4ccccc4)ncnc32)O[C@@H]1CO	nt	nt	nt	nt	-0.83	nt
CCOc1ccc(C2C(C#N)=C(N)SC(N)=C2C#N)cc1OC	54*	nt	0.1	0.5	-0.15	91*
O=S(=O)(NCc1ccco1)c1ccccc1Br	nt	nt	nt	nt	-0.45	nt
CCOC(=O)c1cc(-c2ccccc2)nn1CC1CC(c2cccnc2)=NO1 (configuration not stated)	nt	nt	nt	nt	0.43	nt
Cc1ccc(C(=O)c2cc3c(cc2N)OCCO3)cc1	67*	nt	0.3	0.3	nt	68*
CCOC(=O)c1sc2cccc(F)c2c1N	26	1	1.2	0.7	0.086	-20
CCOc1ccccc1-n1c(CN2CCN(C(=O)c3ccco3)CC2)nc2ccccc2c1=O	57*	14	0.3	0.4	nt	65*
CC(CNC(=O)c1cc(Cl)ccc1[N+](=O)[O-])NC(=O)c1cc(Cl)ccc1[N+](=O)[O-] (configuration not stated)	7	2	1	0.9	-0.4	3
COc1ccccc1NS(=O)(=O)c1cc(Cl)ccc1OC	97*	nt	0.5	0	-2.3	48
CC(=O)NC(CCS(C)(=O)=O)C(=O)Nc1cccc(C)c1C (configuration not stated)	-3	11	1.1	1	0.44	-11
Cc1ccc(Cl)cc1N1CCN(C(=O)c2cn(C)c(=O)c3c2c2ccccc2n3C)CC1	86*	-1	0	0.1	-1.3	96*
CCCn1c(NC(=O)c2ccc(Cl)c(S(=O)(=O)N3CCCC3)c2)nc2ccccc21	83*	10	0.2	0.2	-3.1	84*
Cc1ccc(CNC(=O)C2CC(c3ccccc3[N+](=O)[O-])=NO2)cc1 (configuration not stated)	23	-1	1.3	0.8	-0.29	-31
Cn1c(N)c(C(=O)COC(=O)C2CCC(C(C)(C)C)CC2)c(=O)n(C)c1=O (configuration not stated)	19	14	1.3	0.8	-0.37	-32
CCOC(=O)NCc1ccc(Cl)c(Cl)c1	46	-1	1	0.5	-1.4	-1
Nn1c(SCC(=O)N2CCN(S(=O)(=O)c3ccccc3)CC2)nnc1-c1cccs1	-2	7	1	1	2.3	-1
COc1ccc(-c2nnc3sc(-c4cccs4)nn23)cc1OC	25	1	0.8	0.8	1.6	23
Cc1ccc(Cn2nnc3c(=O)[nH]c(C4CCN(C(=O)c5cccs5)CC4)nc32)cc1	45	11	0.3	0.5	-1.2	72*
Cc1cc(NC(=O)CSc2nc(-c3ccccc3)c(C#N)c(=O)[nH]2)no1	8	8	0.3	0.9	0.2	70*
COc1ccc(N2CCN(C(=O)CCc3ccc(S(=O)(=O)NCC(C)C)cc3)CC2)cc1	nt	-1	nt	nt	0.59	nt
CCOC(=O)C1C(=O)NC(N2CCN(Cc3ccccc3)CC2)=NC1c1ccco1 (configuration not stated)	-9	2	0.9	1.1	-0.11	11
CSc1cccc(NC(=O)c2ccc(Cl)nc2)c1	17	11	1	0.8	0.64	-3
SMILES	CYP2C19 inhib	HIV Rev-RRE inh	CYP2C9 activ	CYP2C19 act	Cav3 T inh	CYP2C9 inhib
C#CCNC(=O)C1=C[C@H](C2CCCCC2)C[C@H](OCCCCO)O1	nt	nt	nt	nt	-0.12	nt
CCN1N=C(c2ccccc2)Cn2c1nc1ccccc12	58*	-8	0.3	0.4	1.1	69*
COCCn1c(SCC(=O)c2ccc3c(c2)OCCO3)nnc1-c1ccco1	65*	1	0.6	0.4	0.87	42
CC(C)(C)n1ncc2c(=O)n(CC(=O)c3ccccc3)cnc21	nt	0	nt	nt	0.076	nt
O=C(CC(NS(=O)(=O)c1ccc(Cl)cc1)c1ccco1)N1CCc2ccccc21 (configuration not stated)	12	16	1	0.9	-4.3*	-2
O=C(OCc1c(Cl)cccc1Cl)c1cccnc1Cl	52*	11	1.8	0.5	-1.3	-78
COc1ccc2nnc(-c3ccccc3)n2n1	4	-5	1.1	1	1	-5
Cc1cc(=O)oc(C)c1C(=O)N1CCN(Cc2ccc3c(c2)OCO3)CC1	0	14	0.9	1	0.59	5
CC(=O)COC(=O)CCc1nc2ccccc2[nH]c1=O	11	7	0.9	0.9	0.21	14
CCOC(=O)c1ccc(N2CC(O)=C(c3nc4ccccc4c(=O)[nH]3)C2=N)cc1	41	68*	1.4	0.6	1.9	-42
COc1ccccc1NS(=O)(=O)c1ccccc1C#N	58*	6	2.7*	0.4	0.53	-174
CN(C)CCCNc1oc(-c2cccc(Cl)c2)nc1C#N	11	-8	1	0.9	0.6	4
Cn1c(SCc2ccccc2)nnc1-c1ccncc1	91*	12	0.7	0.1	-0.49	34
COc1ccc(-n2c(Cc3cccn3C)nnc2SCC(=O)Nc2cccc(Cl)c2)cc1	23	4	0.1	0.8	-13*	85*
O=C(c1cccc(C(F)(F)F)c1)N1CCN(C2CCCCC2)CC1	38	-1	0.7	0.6	2.4	29
COc1ccc(CNc2nc3nc(C)c(Cl)c(=O)n3[nH]2)cc1OC	-14	6	0.2	1.1	0.7	76*
Cc1ccc(OCCSc2cc(C)nc(N)n2)cc1	72*	nt	0.8	0.3	-3.1	25
CC1(C)SC(=S)N(/N=C/c2ccc(O)cc2)C1N(O)C(=O)Nc1ccc([N+](=O)[O-])cc1 (configuration not stated)	27	7	0.3	0.7	-2.7	66*
Cc1ccc2c(c1Br)/C(=N/N1C(=O)c3ccccc3C1=O)C(=O)N2	30	2	0.5	0.7	nt	51*
Cc1ccc2c(CC(=O)OCn3nnc4ccccc4c3=O)coc2c1	-3	10	0.9	1	-1	11
CCOc1ccccc1CN1CCN(S(C)(=O)=O)CC1	32	5	1.1	0.7	0.53	-10
Cc1ccc(CNCc2cc3c(C(C)(C)C)nn(-c4ccccc4)c3[nH]c2=O)cc1	42	12	0.6	0.6	-0.19	37
COC(CNC(=O)CCc1c(C)nc2c(-c3ccc(F)cc3)c(C)nn2c1C)OC	46	4	0.6	0.5	1.3	41
